Bioassay records as filed in PubChem BioAssay.
An excerpt weighted towards active compounds, which were near 1.7% of everything screened.
Scp-1 inhibitor: inhibitors of human Scp-1 phosphatase | Q9GZU7 | Recombinant Scp1, phosphopeptide, malachite green phosphate absorbance | inhibition, % at 20 µM | 340,000 compounds, 0.88% hits;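 active = inhibition above about 50% at 20 µM, limit read from the data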
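Test system: SCP-1 catalytic domain; Buffer or medium: Acidic Tris acetate buffer with magnesium and detergent; Also added: Phosphorylated 17-residue peptide substrate; Compound: single 20 µM dose, 1% DMSO; Schedule: enzyme reaction 45 min at room temperature, colour 5 min, stabilisation 30 min; Signal: Phosphate-binding colour reagent, absorbance read at 630 nm.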
STEP inh: blocks human striatal-enriched tyrosine phosphatase. inhibition, % at 20 µM. 360,000 compounds, 0.25% hits. recombinant STEP, OMFP fluorogenic substrate, fluorescence. P54829. AID 588621;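 active = inhibition at 20 µM, scaled per plate between control wells, above about 37%, limit read from the data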
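Material: STEP (striatal-enriched tyrosine phosphatase) enzyme, cell-free; Compound dosing: 20 µM single dose in 1% DMSO; Technique: fluorescence read at 480 nm ex / 540 nm em; Times: reaction 20 min, ambient temperature; Medium: 50 mM Bis-Tris pH 6.0 with 2.5 mM DTT and 0.005% Tween 20; Also added: OMFP at 25 µM.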
SUMO1 PPI mod: alters human SUMO1 binding to SIM partners. inhibition, % at 20 µM. SUMO1 binding to a labelled peptide, TR-FRET, 1 h. 360,000 compounds, 0.33% hits; in the data active = inhibition above about 37%
DNMT1 inh: DNMT1 (human) enzyme inhibition; P26358; inhibition (reported as % activation of signal), % at 10 µM; 360,000 compounds, 0.83% hits; DNMT1 molecular beacon, Hinp1I cleavage, fluorescence; AID 588458; in the data active = inhibition above about 50%
Target sequence (P26358 504-1616 limits assumed): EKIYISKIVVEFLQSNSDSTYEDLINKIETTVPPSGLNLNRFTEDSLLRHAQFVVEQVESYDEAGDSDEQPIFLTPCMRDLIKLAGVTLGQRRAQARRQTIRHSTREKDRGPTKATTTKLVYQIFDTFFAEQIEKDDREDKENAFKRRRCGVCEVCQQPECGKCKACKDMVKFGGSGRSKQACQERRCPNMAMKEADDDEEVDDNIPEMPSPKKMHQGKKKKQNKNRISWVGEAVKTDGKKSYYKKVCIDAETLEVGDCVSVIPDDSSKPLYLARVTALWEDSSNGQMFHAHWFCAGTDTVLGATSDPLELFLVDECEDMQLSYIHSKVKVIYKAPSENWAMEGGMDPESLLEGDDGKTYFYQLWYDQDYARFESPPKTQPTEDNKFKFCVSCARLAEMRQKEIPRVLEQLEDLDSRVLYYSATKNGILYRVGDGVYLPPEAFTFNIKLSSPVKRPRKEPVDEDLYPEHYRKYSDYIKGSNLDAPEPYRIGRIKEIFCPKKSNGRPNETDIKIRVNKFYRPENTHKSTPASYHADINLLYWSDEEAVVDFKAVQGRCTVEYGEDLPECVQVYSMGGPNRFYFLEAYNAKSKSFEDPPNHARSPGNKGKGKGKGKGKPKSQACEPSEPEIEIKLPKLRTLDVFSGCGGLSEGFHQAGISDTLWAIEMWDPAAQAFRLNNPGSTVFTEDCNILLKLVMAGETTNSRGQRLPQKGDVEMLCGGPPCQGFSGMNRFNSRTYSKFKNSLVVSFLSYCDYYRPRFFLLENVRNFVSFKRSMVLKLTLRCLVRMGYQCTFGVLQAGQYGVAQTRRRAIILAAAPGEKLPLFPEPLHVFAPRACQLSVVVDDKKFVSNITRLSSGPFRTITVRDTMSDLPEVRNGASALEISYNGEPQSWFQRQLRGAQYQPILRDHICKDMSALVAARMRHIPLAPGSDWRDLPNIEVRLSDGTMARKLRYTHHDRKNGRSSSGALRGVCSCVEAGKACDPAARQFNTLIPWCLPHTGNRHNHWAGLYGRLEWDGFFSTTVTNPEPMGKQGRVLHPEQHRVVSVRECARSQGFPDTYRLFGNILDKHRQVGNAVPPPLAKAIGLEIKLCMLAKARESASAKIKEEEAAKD
LMPTP inh: LMPTP (human) inhibition; 360,000 compounds, 0.22% hits; AID 651560; inhibition, % at 20 µM; P24666; recombinant LMPTP-A, OMFP fluorogenic substrate, fluorescence intensity;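 active = compounds that cut the enzyme signal by at least half of the control window in the single-dose screen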
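Assay system: LMPTP-A enzyme. Input: 0.625 nM LMPTP-A final. Probe or stimulus: 400 µM OMFP. Compound dosing: single 20 µM dose. Schedule: 50 min dark incubation at room temperature. Detection: fluorescence intensity of OMFP turnover product. Read-out: percent inhibition versus substrate-only and uninhibited controls. Benchmarks: no-enzyme low control, uninhibited high control.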
Beacon interf DR: shows spectral interference in the DNMT1 beacon assay; IC50, µM; molecular beacon fluorescence, spectral interference counter-screen; shares compounds with DNMT1 inh; AID 602382; 200 tested, under 10 active; call rule not given here
DNMT1 inh conf: confirmation of human DNMT1 inhibitors | shares compounds with DNMT1 inh | DNMT1 molecular beacon HinP1I cleavage, fluorescence | inhibition, % at 10 µM | 2,300 compounds, 8% hits | AID 602385;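 active = average inhibition of at least 30% in the single-concentration confirmation test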
DNMT1 interf: beacon fluorescence artifact counter-screen. shares compounds with DNMT1 inh. DNMT1 molecular beacon spectral interference counterscreen, fluorescence 485/520. activation (fluorescence interference), % at 10 µM. 2,300 compounds, 1% hits. AID 602387;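 active = activation of at least 30% at 10 µM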;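 note: DNMT1 catalytic domain with a HinP1I cleavage step and a FAM/dabcyl DNA beacon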
Numbers stand for hits; 0 = inactive; - = not tested or not shown.

SMILES	Scp-1 inhibitor	STEP inh	SUMO1 PPI mod	DNMT1 inh	LMPTP inh	DNMT1 inh conf	DNMT1 interf	others
C(=N\C(/N=C/c1ccco1)c1ccco1)/c1ccco1	0	0	0	71	0	0	0
CCCCCCCCN1[C@@H](CC(=O)OC)c2cc(F)ccc2S1(=O)=O	0	0	0	82	52	0	0
CCCCn1c(N)c(-c2nc3ccccc3o2)c2c([N+](=O)[O-])nn(CC)c(=O)c21	0	0	0	56	0	0	0
O=C(Nc1ccc(N2CCCC2)cc1)c1ccc2ccccc2c1	0	0	0	60.9	0	0	0
CNC(=O)C1=C(C)NC(=S)NC1c1cc2c(cc1OC)CCCC2 (centres undefined)	0	0	0	0	0	-	-
Cc1cc(C)cc(OCc2nc3ncc(Br)cc3[nH]2)c1	0	0	0	59	0	0	0
CCn1ncc([C@@H]2C[C@H]3CN(Cc4cccc(Cl)c4)C(=O)[C@]34CCCN24)c1C	0	0	0	0	0	-	-
COc1ccc(/C=N/NC(=O)c2ccc(NC(C)=O)cc2)cc1COc1ccc(F)cc1F	0	0	0	77	0	0	0
COc1ccc(/C=N\NC(=O)c2ccccc2F)cc1COc1ccc(F)cc1F	0	0	0	0	0	-	-
NC(=S)NN=Cc1ccc(-c2ccc(S(=O)(=O)Nc3ncccn3)cc2)o1	0	0	0	88.6	0	0	0
COC(=O)c1ccc(NC(=O)c2ccc(NC(=O)c3ccco3)cc2)cc1	0	0	54.4	57.8	0	0	0
COc1ccc(CNCC(O)COCc2cccs2)cc1 (centres undefined)	0	0	0	0	0	-	-
Cc1ccc(-c2nnn(CC(=O)Nc3ccc(S(=O)(=O)N4CCC(C)CC4)cc3)n2)cc1	0	0	0	0	0	-	-
CN1CCN(S(=O)(=O)c2cccc(C(=O)Oc3ccc(C(C)(C)C)cc3)c2)CC1	0	0	0	0	0	-	-
N#Cc1c(NC(=O)CSc2nnc(-c3ccco3)n2-c2ccccc2)sc2c1CCC2	0	0	0	67	0	0	0
C=C1CN(CC(=O)OC)S(=O)(=O)c2ccccc21	0	0	0	0	0	-	-
CCOc1ccc(S(=O)(=O)N(CC(=O)N/N=C/c2ccc(-c3ccc([N+](=O)[O-])cc3)o2)c2ccccc2)cc1	0	0	0	100	0	0	0
COc1ccc(-c2cc(C(=O)Nc3cc(Cl)ccc3O)no2)cc1	0	0	0	54	66	0	0
N#Cc1c(NCCN)nc(NCc2ccccc2)c2c1CCN(Cc1ccccc1)C2	0	0	0	77	0	0	0
O=C(NCc1cc(C(F)(F)F)ccc1Cl)c1cccc2c1C(=O)c1ccc(N3CCOCC3)cc1S2(=O)=O	0	0	0	62	0	0	0
CCOc1cc(/C=C(\C#N)C(=O)Nc2cccc(C(=O)O)c2)ccc1OCc1ccc(Br)cc1	0	96	82	89	0	104	0	Beacon interf DR=0
O=S(=O)(c1ccc(S(=O)(=O)N(Cc2ccccc2)Cc2ccco2)cc1)N1CCCC1	0	0	0	0	0	-	-
Cc1ccc(S(=O)(=O)N(C)C)cc1NC(=O)CSc1nc2ncc(Cl)cc2[nH]1	0	0	0	0	0	-	-
COc1ccc(CNC(=O)C2CCCN2C(=O)NCc2ccccc2)cc1 (centres undefined)	0	0	0	0	0	-	-
O=C(O)c1cccc(-n2cccc2/C=C\[N+](=O)[O-])c1	0	0	0	62	0	0	0
SMILES	Scp-1 inhibitor	STEP inh	SUMO1 PPI mod	DNMT1 inh	LMPTP inh	DNMT1 inh conf	DNMT1 interf	others
CC(C)CN(C(=O)COc1ccc([N+](=O)[O-])cc1)c1c(N)n(CC(C)C)c(=O)[nH]c1=O	0	0	0	0	0	-	-
CN(C)CCOc1nc(-c2ccccc2)nc2c1oc1ccccc12	0	0	0	65	0	57	0	Beacon interf DR=0
COc1ccc(NC(=O)CCCC(=O)OCC(F)(F)C(F)F)cc1	0	0	0	74.9	0	0	0
CN(C)C(=O)Oc1ccc[n+](C)c1	0	0	0	60	0	0	0
O=C(CSc1nc2scc(-c3ccco3)c2c(=O)n1-c1ccccc1)NCC1CCCO1 (centres undefined)	0	0	0	93.5	0	0	0
CC(C)OC(=O)CSc1nc(Cc2ccccc2)nc2ccccc12	0	0	0	0	0	-	-
COc1ccc(CCC(=O)N2CCN(S(=O)(=O)c3ccc(C)cc3)CC2)cc1	0	0	0	0	0	-	-
CCn1c(SCC(=O)Nc2sc3c(c2C#N)CCCC3)nnc1-c1ccco1	0	0	0	0	0	-	-
COc1ccccc1NC(=O)NCCN1CCCCC1	0	0	0	0	0	-	-
O=C(NC(C1CC1)C1CC1)C1CCC(=O)N(CCCN2CCCC2=O)C1 (centres undefined)	0	0	0	0	0	-	-
O=C(NNS(=O)(=O)c1ccc([N+](=O)[O-])cc1)C(=O)Nc1cccc(C(=O)O)c1	0	0	0	0	0	-	-
CCOc1cc(/C=C2\C(=O)NN(c3ccccc3)C2=O)cc([N+](=O)[O-])c1O	0	0	0	67.7	0	0	0
O=C(N/N=C/c1ccccc1)c1ccc(CN2C(=O)c3cccc4cccc2c34)cc1	0	0	0	53	0	0	0
COC(=O)[C@]12CCCCC=C1N(CCC1=CCCCC1)C(=O)[C@H](CC(=O)NCc1cccc(C(F)(F)F)c1)C2	-	-	0	-	0	-	-
CCOc1cccc(=O)c2c(C)n(Cc3ccccc3)c(C)c12	0	0	0	0	0	-	-
COc1cc2c(C#N)c(N3CCCCC3)nc(N)c2c(N)n1	0	0	52	65	0	0	0
C[C@H]1CN(c2ccccc2)C(=O)[C@@H]1CC(=O)Nc1ccc(Br)cc1	-	0	0	0	0	-	-
COc1ccc(S(=O)(=O)NCCN2CCOCC2)c2ccccc12	0	0	0	0	0	-	-
O=C(CSc1ncnc2sc3c(c12)CCCCC3)NCc1ccco1	0	0	0	0	0	-	-
O=C(Nc1ccccc1F)c1ccc(Br)o1	0	0	0	69	0	0	0
CCN(CC)CCCNc1nc2cc(OC)c(OC)cc2c2nc(-c3ccccc3)nn12	0	0	0	64.2	0	0	0	Beacon interf DR=0
O=C(CN1C(=O)S/C(=C\c2ccc(-c3cc(C(=O)O)ccc3Cl)o2)C1=O)Nc1ccc2c(c1)OCO2	-	90.5	113.9	96.5	74.1	0	0	Beacon interf DR=0
